According to ChEMBL document CHEMBL3297702, “Improving photodynamic inactivation of bacteria in dentistry: highly effective and fast killing of oral key pathogens with novel tooth-colored type-II photosensitizers” (J Med Chem, 2014):

Tests used:
[1] = test system: Enterococcus faecalis; experiment: Photodynamic inactivation of biofilm of Enterococcus faecalis ATCC 29212 polyspecies assessed as reduction of log10 CFU at 100 uM preincubated for 60 mins followed by irradiation with 600 mW/cm'2 for 120 secs measured after 24 hrs by agar plating method; assay type: functional
[2] = test system: Streptococcus mutans; experiment: Toxicity in Streptococcus mutans ATCC 25175 assessed as reduction of log10 CFU at 1 to 250 uM incubated for 10 secs to 15 mins under dark condition measured after 48 hrs by agar plating method
Outline: (§1)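 Dark controls. Overnight BHI cultures (EF, SM, AN aerobic; AA anaerobic; 37 °C) were washed into PBS at 10^7–10^8 cells/mL. They were mixed 1:1 with photosensitizer at final 0–250 µM and incubated 10 s, 7.5 min or 15 min, then kept in the dark for 20, 40 or 120 s. Tenfold dilutions were plated: EF on Mueller-Hinton agar, aerobic 24 h; SM on BHI agar, aerobic 48 h; AN on blood agar, aerobic 48 h; AA on BHI agar, anaerobic 48 h; all at 37 °C. CFU were compared with untreated controls; medians of three independent experiments in triplicate.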

[3] = test system: Actinomyces naeslundii; experiment: Toxicity in Actinomyces naeslundii T14V assessed as reduction of log10 CFU at 1 to 250 uM incubated for 10 secs to 15 mins under dark condition measured after 48 hrs by agar plating method; assay type: organism-based; settings: in vivo; outline: as §1
[4] = test system: Actinomyces naeslundii; experiment: Photodynamic inactivation of biofilm of Actinomyces naeslundii T14V polyspecies assessed as reduction of log10 CFU at 100 uM preincubated for 60 mins followed by irradiation with 600 mW/cm'2 for 120 secs measured after 28 hrs by agar plating method; assay type: functional
[5] = test system: Enterococcus faecalis; experiment: Toxicity in Enterococcus faecalis ATCC 29212 assessed as reduction of log10 CFU at 1 to 250 uM incubated for 10 secs to 15 mins under dark condition measured after 24 hrs by agar plating method; assay type: organism-based; settings: in vivo; outline: as §1
[6] = Stability of the compound in basic medium at 60 uM at pH > 9 after 5 to 30 mins by UV-vis spectra analysis; assay type: physicochemical
Outline: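 UV-Vis absorption spectra recorded in buffer solutions at different pH values after 5 and 30 min incubation.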

[7] = test system: Streptococcus mutans; experiment: Photodynamic inactivation of Streptococcus mutans ATCC 25175 assessed as reduction of log10 CFU at 1 uM incubated prior to irradiation with 50 j/cm'2 for 40 secs measured after 48 hrs by agar plating method (reference value: <1 no unit); assay type: functional
[8] = test system: Actinomyces naeslundii; experiment: Photodynamic inactivation of biofilm of Actinomyces naeslundii T14V monospecies assessed as reduction of log10 CFU at 100 uM preincubated for 60 mins followed by irradiation with 600 mW/cm'2 for 120 secs measured after 28 hrs by agar plating method; assay type: functional
[9] = test system: Enterococcus faecalis; experiment: Photodynamic inactivation of biofilm of Enterococcus faecalis ATCC 29212 monospecies assessed as reduction of log10 CFU at 100 uM preincubated for 60 mins followed by irradiation with 600 mW/cm'2 for 120 secs measured after 24 hrs by agar plating method; assay type: functional
[10] = test system: Aggregatibacter actinomycetemcomitans; experiment: Toxicity in Aggregatibacter actinomycetemcomitans ATCC 43718 assessed as reduction of log10 CFU under dark condition at 1 to 250 uM incubated for 10 secs to 15 mins under dark condition measured after 48 hrs by agar plating method; design: species or system Y4; outline: as §1
[11] = test system: Streptococcus mutans; experiment: Photodynamic inactivation of Streptococcus mutans ATCC 25175 assessed as reduction of log10 CFU at 10 uM incubated prior to irradiation with 50 j/cm'2 for 40 secs measured after 48 hrs by agar plating method (reference value: <1 no unit); assay type: functional
[12] = Stability of the compound in D2O assessed as aggregate formation by measuring shift of spectrum in aromatic region at > 0.5 ppm at 50 to 90 degC by NMR analysis; assay type: physicochemical
[13] = Stability of the compound in D2O assessed as aggregation at 1 to 20 mM by NMR analysis; assay type: physicochemical; settings: 20000 µM
Outline: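 ¹H NMR, aromatic region, in D2O at 1, 5, 10 and 20 mM; shifts referenced to external TMS, 1 ppm = 400 Hz; spectra compared across concentrations for dimerisation.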

[14] = test system: Actinomyces naeslundii; experiment: Photodynamic inactivation of Actinomyces naeslundii T14V assessed as reduction of log10 CFU at 10 uM incubated prior to irradiation with 150 j/cm'2 for 120 secs measured after 48 hrs by agar plating method (reference value: <1 no unit); assay type: functional
Outline: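 A. naeslundii T14V grown overnight at 37 °C, shaken, aerobically in BHI broth. Harvested at stationary phase, resuspended in PBS to 10^7–10^8 bacteria/mL (OD600). Mixed 1:1 with PS (final 0–250 µM) or water, 10 s incubation, then blue photopolymerizer light (1260 ± 50 mW/cm2) or dark. Tenfold dilutions plated on blood agar, aerobic 37 °C 48 h, CFU counted; medians of three independent experiments in triplicate.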

[15] = test system: Aggregatibacter actinomycetemcomitans; experiment: Toxicity in Aggregatibacter actinomycetemcomitans ATCC 43718 assessed as reduction of log10 CFU under dark condition at 1 to 250 uM incubated for 10 secs under dark condition measured after 48 hrs by agar plating method; design: species or system Y4; outline: as §1
[16] = test system: Actinomyces naeslundii; experiment: Toxicity in Actinomyces naeslundii T14V assessed as reduction of log10 CFU at 1 to 250 uM incubated for 10 secs under dark condition measured after 48 hrs by agar plating method; assay type: organism-based; settings: in vivo; outline: as §1
[17] = test system: Streptococcus mutans; experiment: Toxicity in Streptococcus mutans ATCC 25175 assessed as reduction of log10 CFU at 1 to 250 uM incubated for 10 secs under dark condition measured after 48 hrs by agar plating method; outline: as §1

| Stability [6] | Activity [12] [mM] | Stability [13] | SMILES | log10cfu [1] | Activity [2] | Activity [3] | log10cfu [4] | Activity [5] | log10cfu [7] | log10cfu [8] | log10cfu [9] | Activity [10] | log10cfu [11] | log10cfu [14] | Activity [15] | Activity [16] | Activity [17] |
| --- | --- | --- | --- | --- | --- | --- | --- | --- | --- | --- | --- | --- | --- | --- | --- | --- | --- |
| Unstable | – | – | O=C1C(C[n+]2ccccc2)=Cc2cccc3cccc1c23.[Cl-] | >5 | Non-toxic | Non-toxic | >5 | Non-toxic | <1 | >5 | >5 | Non-toxic | >6 | – | – | – | – |
| Unstable | 70 | Unstable | C[N+](C)(C)CC1=Cc2cccc3cccc(c23)C1=O.[Cl-] | – | – | – | – | – | – | – | – | – | – | – | – | – | – |
| – | – | – | C[N+](C)(CCO)CC1=Cc2cccc3cccc(c23)C1=O.[Cl-] | – | – | – | – | – | <1 | – | – | – | <3 | <5 | Non-toxic | Non-toxic | Non-toxic |
